The structures appear in SMILES notation. Activity calls are given as the source filed them. No cut-off for these calls is given here.

One assay is filed under the species Homo sapiens. Put plainly: Selectivity ratio of IC50 for TCPTP (unknown origin) to IC50 for GST-fused PTP1B catalytic domain (1 to 321 residues) (unknown origin) expressed in Escherichia coli.
Assay [1] concerns Mus musculus. The assay can be described thus: Antiobesity activity in BKS db mouse assessed as decrease in body weight at 100 mg/kg, po administered once daily for 5 weeks relative to control. The format is functional. Set-up: scale not given: the % may be the effect or the level left. In a few lines: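 Diabetic BKS db mice, n = 8 per group, were given 100 mg/kg/day orally for five weeks. Vehicle- and metformin-treated db mice and vehicle-treated BKS mice served as controls. Food intake, water intake and body weight were followed weekly, and abdominal fat pads were weighed at the end. Values are mean ± SEM.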

For assay [2], the system named is Mus musculus. Put plainly: In vivo inhibition of PTP1B in BKS db mouse assessed as increase in AKT phosphorylation at 100 mg/kg, po administered once daily for 5 weeks measured post last dose by Western blot analysis. The format is functional, organism-based. In a few lines:
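After five weeks of oral dosing, muscle tissue was taken from the BKS db mice. Phosphorylated and total Akt were measured by immunoblotting, n = 3, mean ± SEM.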
(A western blot detects proteins with antibodies after separation by electrophoresis.)

On to `CCOc1ccc(Oc2ccc(-c3cnc(-c4cc(O)c(O)c(Br)c4Br)o3)cc2)cc1`, for which the Ratio IC50 in the assay filed under Homo sapiens was 17 to 20. Further, in the assay with Mus musculus [1], the Activity is given as 15%. In addition, in the assay with Mus musculus [2], the inhibition result is “Active”.
